In the array DNA melting data of Ke et al. (doi:10.1101/2024.01.08.574731):

Columns and labels:
[1] = folding enthalpy; higher = less favourable; fluorescence melt of hairpins on a sequencing array, two-state fit; conditions: sodium 0.088 M
In short: (§1)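 Cy3 signals were normalised both to pre-quench Cy3 and to control constructs. They came from library hairpins carrying annealed Cy3 and quencher oligos on a sequenced MiSeq flow cell, imaged in 50 mM Na-HEPES pH 8.0, 25 mM NaCl, in 2.5 °C steps up to 60 °C. Bootstrapped two-state fits gave melting temperature and folding enthalpy, and four replicates were combined by inverse variance. Fitted temperatures were then raised by 9.35 °C to match UV melts.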

[2] = melting temperature; fluorescence melt of hairpins on a sequencing array, two-state fit, raised by 9.35 °C to match UV melts; conditions: sodium 0.088 M
In short: as §1

| Sequence | folding enthalpy [1] | Tm [2] |
| --- | --- | --- |
| GGATACGAAAGTACATCC ((((((....)))..))) | -17.1 kcal/mol | 34.5 °C |
| GGATACGAAAGTACTCC ((((((....))).))) | -22.9 kcal/mol | 37.9 °C |
| GGATACGAAAGTACTTCC ((((((....)))..))) | -17.1 kcal/mol | 34.8 °C |
| GGATACGAAAGTAGTCC ((((((....))).))) | -20.6 kcal/mol | 40.4 °C |
| GGATACGAAAGTATTTCC ((((((....)))..))) | -24.9 kcal/mol | 28.1 °C |
| GGATACGGAAACGTGTTC (.(.(((....))).).) | -18.8 kcal/mol | 32.2 °C |
| GGATAGCCGAAAGGCTCC (((..(((....)))))) | -9.11 kcal/mol | 38.1 °C |
| GGATAGCGAAAGCTTTCC (((.(((....))).))) | -29.7 kcal/mol | 49.3 °C |
| GGATAGGGAAACCCATCC ((((.((....)).)))) | -29.4 kcal/mol | 39.8 °C |
| GGATAGGGAAACTTATCC (((((.(....).))))) | -30.3 kcal/mol | 35.7 °C |
| GGATATCGAAAGATTTCC (((.(((....))).))) | -30.9 kcal/mol | 41.5 °C |
| GGATCACGAAAGTGGTCC (((.(((....))).))) | -33.7 kcal/mol | 60.4 °C |
| GGATCCACGAAAGTGTCC (((..(((....)))))) | -12.4 kcal/mol | 28.4 °C |
| GGATCCGAAAGGAACTCC ((((((....)))..))) | -13.3 kcal/mol | 34.7 °C |
| GGATCCGAAAGGAAGTCC ((((((....)))..))) | -10.1 kcal/mol | 29.5 °C |
| GGATCCGAAAGGAGGTCC ((((((....)))..))) | -14.9 kcal/mol | 32.9 °C |
| GGATCCGAAAGGATATCC ((((((....)))..))) | -15.2 kcal/mol | 40.7 °C |
| GGATCCGGAAACGGGTCC (((.(((....))).))) | -43.7 kcal/mol | 59.4 °C |
| GGATCCGGAAACGGGTTC (.(.(((....))).).) | -16.8 kcal/mol | 38 °C |
| GGATCCTCGAAAGAGTCC (((..(((....)))))) | -12.3 kcal/mol | 23.6 °C |
| GGATCGCGAAAGCGCTCC (((.(((....))).))) | -25.3 kcal/mol | 54.2 °C |
| GGATCGGGAAACCAATCC ((((.((....)).)))) | -29.6 kcal/mol | 38.2 °C |
| GGATCTACGAAAGTATCC (((..(((....)))))) | -11.3 kcal/mol | 32.9 °C |

| Sequence | folding enthalpy [1] | Tm [2] |
| --- | --- | --- |
| GGATCTTCGAAAGAATCC (((..(((....)))))) | -10.7 kcal/mol | 25.8 °C |
| GGATGAGCGAAAGCTTCC (((..(((....)))))) | -11.4 kcal/mol | 39.4 °C |
| GGATGAGGAAACTCGTCC (((.(((....))).))) | -38.4 kcal/mol | 50.8 °C |
| GGATGCGAAAGCAAATCC ((((((....)))..))) | -21 kcal/mol | 47.1 °C |
| GGATGCGAAAGCAGATCC ((((((....)))..))) | -16.1 kcal/mol | 45.6 °C |
| GGATGCGAAAGCAGTTCC ((((((....)))..))) | -14.3 kcal/mol | 36 °C |
| GGATGCGGAAACACATCC (((((.(....).))))) | -44.2 kcal/mol | 47.9 °C |
| GGATGCGGAAACGCATTC (.(((((....))))).) | -19.2 kcal/mol | 54.5 °C |
| GGATGCGGAAACGCGTCC (((.(((....))).))) | -47.5 kcal/mol | 61.8 °C |
| GGATGCTCGAAAGAGTCC (((..(((....)))))) | -12.1 kcal/mol | 29.1 °C |
| GGATGGGGAAACCCATCC (((((((....))))))) | -46.7 kcal/mol | 66.4 °C |
| GGATGGGGAAACCTGTCC (((..((....))..))) | -29.3 kcal/mol | 41 °C |
| GGATGGGGAAACTCATCC (((((.(....).))))) | -41 kcal/mol | 49.2 °C |
| GGATGGTCGAAAGACTCC (((..(((....)))))) | -14.2 kcal/mol | 32.9 °C |
| GGATGTCCGAAAGGATCC (((..(((....)))))) | -14.3 kcal/mol | 32.2 °C |
| GGATGTCGAAAGACGTCC (((.(((....))).))) | -38.8 kcal/mol | 61 °C |
| GGATGTGGAAACACATCC (((((((....))))))) | -42.6 kcal/mol | 64.5 °C |
| GGATGTGGAAACACGTCC (((.(((....))).))) | -55.2 kcal/mol | 53 °C |
| GGATGTGGAAACGCATTC (.(((.(....).))).) | -22.9 kcal/mol | 33.9 °C |
| GGATTACGAAAGTATTCC (((.(((....))).))) | -32.6 kcal/mol | 44 °C |
| GGATTAGCGAAAGCTTCC (((..(((....)))))) | -11.1 kcal/mol | 32.7 °C |
| GGATTAGGAAACTAGTCC (((.(((....))).))) | -25.2 kcal/mol | 37.2 °C |
| GGATTCGAAAGAAATCC ((((((....))).))) | -24.1 kcal/mol | 44 °C |

| Sequence | folding enthalpy [1] | Tm [2] |
| --- | --- | --- |
| GGATTCGAAAGAACTCC ((((((....))).))) | -22 kcal/mol | 36 °C |
| GGATTCGAAAGAACTTCC ((((((....)))..))) | -8.73 kcal/mol | 28.4 °C |
| GGATTCGAAAGAAGTCC ((((((....))).))) | -17.2 kcal/mol | 36.7 °C |
| GGATTGACGAAAGTCTCC (((..(((....)))))) | -13.7 kcal/mol | 28.4 °C |
| GGATTGCGAAAGCATTCC (((.(((....))).))) | -36.2 kcal/mol | 52.8 °C |
| GGATTGGGAAACCAGTCC (((.(((....))).))) | -31.1 kcal/mol | 46.9 °C |
| GGATTGTCGAAAGACTCC (((..(((....)))))) | -16 kcal/mol | 30.9 °C |
| GGATTTGGAAACAGATCC ((((.((....)).)))) | -30.7 kcal/mol | 41.5 °C |
| GGATTTGGAAACGAATCC (((((.(....).))))) | -34.9 kcal/mol | 46.1 °C |
| GGCAAAACGAAAGTTGCC (((..(((....)))))) | -38.6 kcal/mol | 52.7 °C |
| GGCAAAGCGAAAGCTGCC (((..(((....)))))) | -31.3 kcal/mol | 58.5 °C |
| GGCAAAGGAAACTTTACC ((.((((....)))).)) | -27.4 kcal/mol | 30.1 °C |
| GGCAAAGGAAACTTTGCC (((((((....))))))) | -40.7 kcal/mol | 62.7 °C |
| GGCAACCCGAAAGGGGCC (((..(((....)))))) | -23.8 kcal/mol | 55.4 °C |
| GGCAACCGAAAGGTAGCC (((.(((....))).))) | -33.6 kcal/mol | 62.4 °C |
| GGCAACGAAAGTTCGCC ((((((....))).))) | -22.9 kcal/mol | 51.6 °C |
| GGCAACGAAAGTTCGGCC ((((((....)))..))) | -25.2 kcal/mol | 44.4 °C |
| GGCAACGAAAGTTGCGCC ((((((....)))..))) | -7.94 kcal/mol | 59.2 °C |
| GGCAACGGAAACATTGCC (((((.(....).))))) | -31.6 kcal/mol | 45.1 °C |
| GGCAACGGAAACGTTGTC (.(((((....))))).) | -39.2 kcal/mol | 55.9 °C |
| GGCAACTCGAAAGAGGCC (((..(((....)))))) | -22.7 kcal/mol | 48.8 °C |
| GGCAAGGGAAACCCTGCC ((((.((....)).)))) | -38.6 kcal/mol | 53.2 °C |
| GGCAAGGGAAACTTTGCC (((((.(....).))))) | -37.7 kcal/mol | 50.1 °C |

| Sequence | folding enthalpy [1] | Tm [2] |
| --- | --- | --- |
| GGCAAGTCGAAAGACGCC (((..(((....)))))) | -18.2 kcal/mol | 53.1 °C |
| GGCAATCCGAAAGGAGCC (((..(((....)))))) | -23.4 kcal/mol | 46.9 °C |
| GGCAATGAAAATTGCC ((((((....)))))) | -37.5 kcal/mol | 61.4 °C |
| GGCAATGGAAACATCGCC (((.(((....))).))) | -34.7 kcal/mol | 45.5 °C |
| GGCAATGGAAACATTGTC (.(((((....))))).) | -33.5 kcal/mol | 48.4 °C |
| GGCAATTCGAAAGAAGCC (((..(((....)))))) | -24.7 kcal/mol | 37.8 °C |
| GGCACAACGAAAGTTGCC (((..(((....)))))) | -16.4 kcal/mol | 44.2 °C |
| GGCACACCGAAAGGTGCC (((..(((....)))))) | -14.3 kcal/mol | 52.8 °C |
| GGCACAGGAAACTGCGCC (((.(((....))).))) | -50.8 kcal/mol | 55.8 °C |
| GGCACATCGAAAGATGCC (((..(((....)))))) | -14.7 kcal/mol | 42.8 °C |
| GGCACCGAAAGGTCGGCC ((((((....)))..))) | -21.8 kcal/mol | 49.9 °C |
| GGCACCGAAAGGTCTGCC ((((((....)))..))) | -22.2 kcal/mol | 48.4 °C |
| GGCACCGAAAGGTGTGCC ((((((....)))..))) | -16.3 kcal/mol | 55.4 °C |
| GGCACCGAAAGGTTTGCC ((((((....)))..))) | -22.6 kcal/mol | 50.6 °C |
| GGCACCGGAAACGATGCC ((((.((....)).)))) | -43.2 kcal/mol | 52.9 °C |
| GGCACCGGAAACGGTACC ((.((((....)))).)) | -22.5 kcal/mol | 50.7 °C |
| GGCACGCCGAAAGGCGCC (((..(((....)))))) | -6.45 kcal/mol | 40.3 °C |
| GGCACGGGAAACCGTGTC (.(((((....))))).) | -34.6 kcal/mol | 59.2 °C |
| GGCACTACGAAAGTAGCC (((..(((....)))))) | -11.9 kcal/mol | 39.3 °C |
| GGCACTGCGAAAGCAGCC (((..(((....)))))) | -8.74 kcal/mol | 35.9 °C |
| GGCACTGGAAACAGCACC ((..(((....)))..)) | -9.94 kcal/mol | 23.5 °C |
